Measured values pooled from the literature.
Compare with care: the assays were run in different laboratories.
Target: Proto-oncogene tyrosine-protein kinase ROS (ROS1, Homo sapiens, UniProt P08922)

O=C(NCCCC1CCCCC1)c1ccc(CNC(=O)c2cnn(-c3ccccc3)c2C(F)(F)F)cc1 gave a remaining binding of 100% (cell-free assay, competition with immobilised ligand; 0.1 µM).
With N[C@H]1CCN(c2nccc(-c3cnn4ncccc34)n2)C1 the remaining binding was 85% (binding; 1 µM).
COc1cnc(Nc2cccc(S(N)(=O)=O)c2)nc1N1CCN(c2ccccc2)C(=O)C1 gave a remaining binding of 100% (binding, competition with immobilised ligand; 1 µM).
CC1=C(C#N)[C@@H](c2ccc3[nH]nc(C)c3c2)C(C#N)=C(c2ccc(Cl)cc2)N1 gave a remaining binding of 100% (cell-free assay, competition with immobilised ligand; 1 µM).
c1cnn2ncc(-c3ccnc(N4CCC45COC5)n3)c2c1 has a remaining binding of 100% (binding; 1 µM).
CO[C@@H](C)c1c(Nc2ccc([C@H](N(C)C(=O)C3CCS(=O)(=O)CC3)C(F)(F)F)cc2)cnc2cc(Cl)nn12 gave a remaining binding of 77% (cell-free assay, competition with immobilised ligand; 1 µM).
For O=C(NCCCN1CCOCC1)c1ccc(Nc2nccc(-c3cc4ccccc4s3)n2)cc1, the remaining binding was 53% (binding, competition with immobilised ligand; 1 µM).
CNC(=O)[C@@H]1CC[C@@H](n2c(-c3ccc4cnccc4c3)nc3ccc(C(=O)NCc4cccc(C(N)=O)c4)cc32)C1 gave a remaining binding of 100% (binding, competition with immobilised ligand; 1 µM).
Cc1cnn2ncc(-c3ccnc(N(C)C)n3)c2c1 has a remaining binding of 100% (binding; 1 µM).
The remaining binding of O=C(NCC1CCOCC1)c1n[nH]cc1NC(=O)c1c(F)cccc1F is reported as 100% (binding, competition with immobilised ligand; 1 µM).
O=C(NCCCN1CCOCC1)c1ccc(Nc2ncc(Cl)c(-c3ccc(Cl)s3)n2)cc1 has a remaining binding of 47% (binding, competition with immobilised ligand; 1 µM).
CO[C@H]1CC[C@H](CNc2ccc(S(=O)(=O)NC(=O)c3ccc(N4CCN(CC5=C(c6ccc(Cl)cc6)CC(C)(C)CC5)CC4)cc3Oc3cnc4[nH]ccc4c3)cc2[N+](=O)[O-])CC1 has a remaining binding of 72% (cell-free assay, competition with immobilised ligand; 1 µM).
For COc1ncc2cc3ccccc3nc2c1C#N, the remaining binding was 91% (cell-free assay, competition with immobilised ligand; 5 µM).
The remaining binding of CC(C)(O)c1cncc(-c2nc3ccc(F)cc3n2C2CC2)c1 is reported as 100% (cell-free assay, competition with immobilised ligand; 1 µM).
CN(C)c1ncc(F)c(-c2cnn3ncccc23)n1 gave a remaining binding of 87% (binding; 1 µM).
For O=C(c1ccc(Nc2nccc(-c3cc4ccccc4s3)n2)cc1)N1CCC(N2CCCC2)CC1, the remaining binding was 65% (binding, competition with immobilised ligand; 1 µM).
With COc1ccc2c(O[C@@H]3C[C@H]4C(=O)N[C@]5(C(=O)O)CC5/C=C\CCCCC[C@H](NC(=O)OC5CCCC5)C(=O)N4C3)cc(-c3csc(NC(=O)C(C)C)n3)nc2c1C (stereo partly shown) the remaining binding was 100% (cell-free assay, competition with immobilised ligand; 1 µM).
For COc1ccnn2ncc(-c3ccnc(N(C)C)n3)c12, the remaining binding was 100% (binding; 1 µM).
The remaining binding of c1cncc(-c2cccc(Nc3nccc(NC4CCCCC4)n3)c2)c1 is reported as 20% (binding, competition with immobilised ligand; 10 µM).
For FC(F)(F)Oc1cccc(-c2cnc3ccc(-c4ccncc4)nn23)c1, the remaining binding was 81% (binding, competition with immobilised ligand; 5 µM).
C[C@@H]1CCN(c2nccc(-c3cnn4ncccc34)n2)C1 gave a remaining binding of 99% (binding; 1 µM).
For CN(C)CC#Cc1ccc(OCCCc2sc(N3CCc4cccc(C(=O)Nc5nc6ccccc6s5)c4C3)nc2C(=O)O)c(F)c1, the remaining binding was 93% (cell-free assay, competition with immobilised ligand; 1 µM).
